# Results reported in BindingDB's records for doi:10.1021/jm030003x (University of Alabama At Birmingham, 2003).
# Molecular target: T1, NH(3)-dependent NAD(+) synthetase (Bacillus subtilis (strain 168), UniProt P08164)
# T1 sequence (P08164 whole entry): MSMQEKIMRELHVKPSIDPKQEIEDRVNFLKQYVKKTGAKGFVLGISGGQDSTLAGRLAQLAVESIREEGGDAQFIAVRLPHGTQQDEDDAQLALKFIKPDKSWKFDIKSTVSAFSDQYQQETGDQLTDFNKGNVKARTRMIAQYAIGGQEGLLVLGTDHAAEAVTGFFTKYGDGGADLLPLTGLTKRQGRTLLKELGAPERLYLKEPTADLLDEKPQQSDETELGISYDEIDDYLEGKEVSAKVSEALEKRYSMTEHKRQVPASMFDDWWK
# Assay: Inhibitory activity against Bacillus subtilis NAD synthetase
# Method in brief: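 Purified recombinant B. subtilis NAD synthetase, 2.0 µg/mL. Coupled assay: the NAD formed is converted to NADH by yeast alcohol dehydrogenase (40 µg/mL) with 1% EtOH. Buffer is 58.5 mM HEPES pH 8.5 with NH4Cl, KCl, MgCl2, 0.1 mM NaAD, 0.2 mM ATP, 0.3% BOG and 2.5% DMSO. ATP starts the reaction, which runs 10 min and is stopped with guanidine·HCl. Read A340 and fluorescence 460 nm minus pre-ATP background. IC50 from % inhibition at six concentrations.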
structure (smiles),measurement,value
CN[C@@H]1[C@@H](O)[C@@H](O[C@@H]2[C@@H](O)[C@H](O[C@H]3O[C@H]([C@@H](C)NC)CC[C@H]3N)[C@@H](N)C[C@H]2N)OC[C@]1(C)O [GENTAMICIN],IC50,> 1000 nM
